Here are results for one substance from paper PMC3954597 (Biochemistry, 2014).

Changes are numbered by the printed parent chain. Several values for one entry are separate records, joined by “and”; a condition that tells them apart may be missing. Equal values may be shown once.

As usually defined, the Km is the concentration of substrate that gives half-maximal velocity. One may read the kcat as the number of substrate molecules converted per active site and unit of time at saturation.

For one test, the target named is T1, R47E PTP1B (Homo sapiens, UniProt P18031, R47E).
T1 sequence (P18031 1-321 R47E): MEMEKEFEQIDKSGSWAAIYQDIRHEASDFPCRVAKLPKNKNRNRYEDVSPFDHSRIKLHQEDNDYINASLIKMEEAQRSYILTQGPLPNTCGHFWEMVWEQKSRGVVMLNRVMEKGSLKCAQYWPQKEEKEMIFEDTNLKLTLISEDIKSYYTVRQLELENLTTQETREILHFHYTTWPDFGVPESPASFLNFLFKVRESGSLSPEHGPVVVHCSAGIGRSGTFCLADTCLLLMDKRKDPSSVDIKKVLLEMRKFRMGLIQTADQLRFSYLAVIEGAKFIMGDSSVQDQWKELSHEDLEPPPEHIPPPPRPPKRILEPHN
As to the kind of experiment: PTP assay, R47E PTP1B. It counts as biochemical. An outline of the steps: (§1)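 E. coli-expressed catalytic domains were used: wild-type, R24M or R47E PTP1B (aa 1–321), and SHP-1 (aa 205–595). Reactions started with PTP (0.5–20000 nM final) and dephosphorylation was monitored continuously at 282 nm. kcat, KM and kcat/KM came from initial-rate fits (Michaelis–Menten, or V = kcat[E][S]/KM when KM >> [S]) or from fits of progress curves.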

The next test concerns the target T2, R24M PTP1B (Homo sapiens, UniProt P18031, R24M).
T2 sequence (P18031 1-321 R24M): T1 sequence (P18031 1-321 R47E) with R24M, E47R
The test can be described thus: PTP assay, R24M PTP1B. In kind it is biochemical. Put shortly: as §1

The target in a further test is T3, SHP-2 (Homo sapiens, UniProt Q06124).
T3 sequence (Q06124 199-593): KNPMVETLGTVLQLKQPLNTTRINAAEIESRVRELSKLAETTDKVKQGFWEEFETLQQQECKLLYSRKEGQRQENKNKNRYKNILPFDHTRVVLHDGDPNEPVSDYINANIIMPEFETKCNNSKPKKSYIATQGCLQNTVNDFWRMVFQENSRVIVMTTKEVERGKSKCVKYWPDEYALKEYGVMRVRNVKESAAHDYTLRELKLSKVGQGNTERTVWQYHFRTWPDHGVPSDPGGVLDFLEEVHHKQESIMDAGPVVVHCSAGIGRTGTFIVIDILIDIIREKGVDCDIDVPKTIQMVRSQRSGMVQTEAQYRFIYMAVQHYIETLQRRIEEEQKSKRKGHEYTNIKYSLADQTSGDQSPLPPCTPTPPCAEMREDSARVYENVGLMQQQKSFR
To be noted: catalytic domain; cited from earlier work.

As to Ac-SASASpYSASA-NH2, at R47E PTP1B (R47E PTP1B aa 1–321, pH 7.4), the Km came to 12 ± 1 µM, the kcat came out at 35 ± 1 s⁻¹ and the “kcat/KM x 10^7” value is listed as 0.29 x 10^7 M^−1 s^−1. The WT/R47E at R47E PTP1B (ratio of kcat/KM, WT over R47E PTP1B (fold decrease by the mutation)) stood at 0.79. In addition, at R24M PTP1B (R24M PTP1B aa 1–321, pH 7.4), the Michaelis-Menten constant (Km) was determined as 14 ± 0.6 µM, the kcat amounted to 42 ± 2 s⁻¹ and the “kcat/KM x 10^7” value is 0.30 x 10^7 M^−1 s^−1. In addition, the WT/R24M on R24M PTP1B (ratio of kcat/KM, WT over R24M PTP1B (fold reduction by the mutation)) is 0.77. Also, at SHP-2, the Michaelis constant (Km) was 2300 ± 400 µM; the kcat was 42 ± 5 s^−1 and 42 ± 5 ^c s^−1; the “kcat/KM x10^6” value is 0.018 x10^6 M^−1 s^−1 and 0.018 ^c x10^6 M^−1 s^−1.
